Activity calls are given as the source filed them. The rule behind the calls is not given here.
Assays:
[1] = system: Photobacterium leiognathi; assay: Antibacterial activity against Photobacterium leiognathi Sh1 assessed as inhibition of bacterial luminescence at 0.025 mg/mL after 10 mins by bioluminometry-based chronic action test; format: functional; design: scale not given: the % may be the effect or the level left; conditions: in the assay text read “after 16 to 18 hrs” for “after 10 mins”
Method in brief: (§1)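 Chronic (growth plus luminescence) test with P. leiognathi Sh1 at 10^5 cells/mL in chloride solution, compounds added in DMSO. After 10 min at 25 °C, growth medium added at 1:50 and the mix incubated 16–18 h at 30 °C. Luminescence then measured by bioluminometer as % of untreated control. Tetracycline reference.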

[2] = system: MDA-MB-231; assay: Cytotoxicity against human MDA-MB-231 cells assessed as cell growth at 10^-5 M after 48 hrs by SRB assay; format: functional; conditions: MDA-MB-231, 48 h, read-out: Activity
Method in brief: (§2)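 NCI 60-cell-line one-dose primary screen: cells inoculated and preincubated 24–48 h, then test agent added at a single 10^-5 M concentration for a further 48 h. Endpoint is sulforhodamine B protein staining read spectrophotometrically. Reported as percent growth relative to untreated control cells.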

[3] = system: PC-3; assay: Cytotoxicity against human PC3 cells assessed as cell growth at 10^-5 M after 48 hrs by SRB assay; format: functional; conditions: PC-3, 48 h, read-out: Activity
Method in brief: (§3)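 NCI human tumor cell line panel from nine cancer types. Each line was inoculated and preincubated 24–48 h, then exposed to a single concentration (10^-5 M) for 48 h. Growth was read by sulforhodamine B protein staining, measured spectrophotometrically. Value reported as percent growth of treated cells relative to untreated controls.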

[4] = system: SNB-75; assay: Cytotoxicity against human SNB75 cells assessed as cell growth at 10^-5 M after 48 hrs by SRB assay; format: functional; conditions: SNB-75, 48 h, read-out: Activity; method in brief: as §3
[5] = system: A549; assay: Cytotoxicity against human A549 cells assessed as cell growth at 10^-5 M after 48 hrs by SRB assay; format: functional; conditions: A549, 48 h, read-out: Activity; method in brief: as §2
[6] = system: Photobacterium leiognathi; assay: Antibacterial activity against Photobacterium leiognathi Sh1 assessed as inhibition of bacterial luminescence at 0.1 mg/mL after 10 mins by bioluminometry-based acute action test; format: functional; design: scale not given: the % may be the effect or the level left
Method in brief: (§4)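 Marine P. leiognathi Sh1 (Azov Sea shrimp isolate) diluted in chloride solution to 10^5 cells/mL; compounds suspended in DMSO mixed with 1 mL bacterial suspension. Acute test: 10 min at 25 °C, then bioluminescence measured by bioluminometer as % of compound-free control. Tetracycline reference.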

[7] = system: HL-60(TB); assay: Cytotoxicity against human HL-60(TB) cells assessed as cell growth at 10^-5 M after 48 hrs by SRB assay; format: functional; conditions: HL-60, 48 h, read-out: Activity
Method in brief: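 NCI one-dose primary screen on the 60-line human tumour panel. Cells were inoculated and preincubated 24–48 h. Compound was added at 10^-5 M with 48 h continuous exposure. Sulforhodamine B protein staining was read spectrophotometrically. Results are percent growth relative to untreated control cells.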

[8] = system: Aspergillus niger; assay: Antifungal activity against Aspergillus niger at 1 to 5 mg/mL after 48 to 72 hrs by stiff-plate agar-diffusion method; format: functional, organism-based
Method in brief: (§5)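 Fungal plates run by stiff-plate agar diffusion, substances applied to grooves at 5 mg/mL; 10^9 c.f.u./mL cells; incubation 48–72 h at 28–30 °C. Inhibition zone diameter scored (11–15 mm not sensitive, 16–25 mm sensitive, >25 mm highly sensitive). Nystatin standard; experiments done three times.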

[9] = system: Escherichia coli; assay: Antibacterial activity against Escherichia coli at 1 to 5 mg/mL after 24 hrs by stiff-plate agar-diffusion method; format: functional, organism-based
Method in brief: (§6)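 Agar diffusion (stiff plate) with test substances at 5 mg/mL in grooves, allowed to diffuse into nutrient agar; inoculum 10^9 c.f.u./mL; bacteria incubated 24 h at 35 °C. Read-out: inhibition zone diameter (not sensitive 11–15 mm, sensitive 16–25 mm, highly sensitive >25 mm). Vancomycin and oxacillin as standards; three repeats.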

[10] = system: CCRF-CEM; assay: Cytotoxicity against human CCRF-CEM cells assessed as cell growth at 10^-5 M after 48 hrs by SRB assay; format: functional; conditions: read-out: Activity; method in brief: as §2
[11] = system: Staphylococcus aureus; assay: Antibacterial activity against Staphylococcus aureus at 1 to 5 mg/mL after 24 hrs by stiff-plate agar-diffusion method; format: functional, organism-based; method in brief: as §6
[12] = system: HCC 2998; assay: Cytotoxicity against human HCC2998 cells assessed as cell growth at 10^-5 M after 48 hrs by SRB assay; format: functional; conditions: HCC 2998, 48 h, read-out: Activity; method in brief: as §2
[13] = system: Yamadazyma tenuis; assay: Antifungal activity against Candida tenuis at 1 to 5 mg/mL after 48 to 72 hrs by stiff-plate agar-diffusion method; format: functional, organism-based; method in brief: as §5
[14] = system: K562; assay: Cytotoxicity against human K562 cells assessed as cell growth at 10^-5 M after 48 hrs by SRB assay; format: functional; conditions: K562, 48 h, read-out: Activity; method in brief: as §2
[15] = system: NCI-H522; assay: Cytotoxicity against human NCI-H522 cells assessed as cell growth at 10^-5 M after 48 hrs by SRB assay; format: functional; conditions: NCI-H522, 48 h, read-out: Activity; method in brief: as §3
[16] = system: UO-31; assay: Cytotoxicity against human UO31 cells assessed as cell growth at 10^-5 M after 48 hrs by SRB assay; format: functional; conditions: UO-31, 48 h, read-out: Activity; method in brief: as §3
[17] = system: SR; assay: Cytotoxicity against human SR cells assessed as cell growth at 10^-5 M after 48 hrs by SRB assay; format: functional; conditions: read-out: Activity; method in brief: as §3
[18] = system: LOX IMVI; assay: Cytotoxicity against human LOXIMVI cells assessed as cell growth at 10^-5 M after 48 hrs by SRB assay; format: functional; conditions: read-out: Activity; method in brief: as §2
[19] = system: MOLT-4; assay: Cytotoxicity against human MOLT4 cells assessed as cell growth at 10^-5 M after 48 hrs by SRB assay; format: functional; conditions: MOLT-4, 48 h, read-out: Activity; method in brief: as §3
[20] = system: CAKI-1; assay: Cytotoxicity against human Caki1 cells assessed as cell growth at 10^-5 M after 48 hrs by SRB assay; format: functional; conditions: CAKI-1, 48 h, read-out: Activity; method in brief: as §2
[21] = system: Photobacterium leiognathi; assay: Antibacterial activity against Photobacterium leiognathi Sh1 assessed as inhibition of bacterial luminescence at 0.1 mg/mL after 10 mins by bioluminometry-based chronic action test; format: functional; design: scale not given: the % may be the effect or the level left; conditions: in the assay text read “after 16 to 18 hrs” for “after 10 mins”; method in brief: as §1
[22] = system: Photobacterium leiognathi; assay: Antibacterial activity against Photobacterium leiognathi Sh1 assessed as inhibition of bacterial luminescence at 0.25 mg/mL after 10 mins by bioluminometry-based acute action test; format: functional; design: scale not given: the % may be the effect or the level left; method in brief: as §4
[23] = system: Photobacterium leiognathi; assay: Antibacterial activity against Photobacterium leiognathi Sh1 at 0.1 to 0.25 ug/mL; format: functional, organism-based
[24] = system: Mycobacterium; assay: Antibacterial activity against Mycobacterium luteum at 1 to 5 mg/mL after 24 hrs by stiff-plate agar-diffusion method; format: functional, organism-based; method in brief: as §6
[25] = system: Photobacterium leiognathi; assay: Antibacterial activity against Photobacterium leiognathi Sh1 assessed as inhibition of bacterial luminescence at 0.025 mg/mL after 10 mins by bioluminometry-based acute action test; format: functional; design: scale not given: the % may be the effect or the level left; method in brief: as §4
[26] = system: SK-MEL-5; assay: Cytotoxicity against human SK-MEL-5 cells assessed as cell growth at 10^-5 M after 48 hrs by SRB assay; format: functional; conditions: SK-MEL-5, 48 h, read-out: Activity; method in brief: as §3
[27] = system: Photobacterium leiognathi; assay: Antibacterial activity against Photobacterium leiognathi Sh1 assessed as inhibition of bacterial luminescence at 0.25 mg/mL after 10 mins by bioluminometry-based chronic action test; format: functional; design: scale not given: the % may be the effect or the level left; conditions: in the assay text read “after 16 to 18 hrs” for “after 10 mins”; method in brief: as §1
[28] = system: SF-295; assay: Cytotoxicity against human SF295 cells assessed as cell growth at 10^-5 M after 48 hrs by SRB assay; format: functional; conditions: SF-295, 48 h, read-out: Activity; method in brief: as §3
[29] = system: SK-OV-3; assay: Cytotoxicity against human SKOV3 cells assessed as cell growth at 10^-5 M after 48 hrs by SRB assay; format: functional; conditions: SK-OV-3, 48 h, read-out: Activity; method in brief: as §3
[30] = system: EKVX; assay: Cytotoxicity against human EKVX cells assessed as cell growth at 10^-5 M after 48 hrs by SRB assay; format: functional; conditions: read-out: Activity; method in brief: as §2
[31] = system: UACC-257; assay: Cytotoxicity against human UACC257 cells assessed as cell growth at 10^-5 M after 48 hrs by SRB assay; format: functional; conditions: UACC-257, 48 h, read-out: Activity; method in brief: as §3

Compound | Activity [1] [%] | growth at 10 µM [3] [%] | growth at 10 µM [4] [%] | growth at 10 µM [5] [%] | Activity [6] [%] | Activity [8] | Activity [9] | growth at 10 µM [10] [%] | Activity [11] | Activity [13] | growth at 10 µM [14] [%] | growth at 10 µM [16] [%] | growth at 10 µM [17] [%] | growth at 10 µM [19] [%] | growth at 10 µM [20] [%] | Activity [21] [%] | Activity [22] [%] | Activity [23] | Activity [24] | Activity [25] [%] | further results
COc1ccc(-c2nn3c(SCC(=O)O)nc4ccccc4c3nc2=O)cc1 | 88.9 | 91.7 | 93.9 | 95.9 | 80 | inactive | inactive | 90.7 | inactive | inactive | 80.9 | 91.6 | 65.8 | 84.8 | 91.4 | 191.5 | 0 | inactive | inactive | 105 | growth at 10 µM [2]: 89.9%; growth at 10 µM [7]: 63.5%; growth at 10 µM [12]: 94.7%; growth at 10 µM [15]: 94.9%; growth at 10 µM [18]: 86.9%; growth at 10 µM [26]: 95.4%; Activity [27]: 45%
Cc1ccc(-c2nn3c(SCC(=O)O)nc4ccccc4c3nc2=O)cc1 | 93.3 | 86.5 | 74.2 | 96.5 | 20 | inactive | inactive | 95.6 | inactive | inactive | 94.5 | 85.3 | 68 | 84.9 | 82.8 | 255.3 | 0 | inactive | inactive | 91.7 | growth at 10 µM [28]: 84.3%; growth at 10 µM [29]: 89.9%; growth at 10 µM [30]: 95%; growth at 10 µM [31]: 95.1%; growth at 10 µM [26]: 96%; Activity [27]: 0%
